{"data": "Measurements of several laboratories", "organism": "Staphylococcus aureus", "effect on": "microbial growth", "note": "Protocols differ between the studies behind these lines."}
{"SMILES": "Cc1ccc2nc(-c3ccc(Cl)c(Cl)c3)n(Cc3ccccc3)c2c1", "assay": "broth dilution", "system": "ATCC29213 MSSA", "MIC": "32 µg/mL"}
{"SMILES": "CN[C@H](CC(C)C)C(=O)N[C@H]1C(=O)N[C@@H](CC(N)=O)C(=O)N[C@H]2C(=O)N[C@H]3C(=O)N[C@H](C(=O)N[C@H](C(=O)O)c4cc(O)cc(O)c4-c4cc3ccc4O)[C@H](O)c3ccc(c(Cl)c3)Oc3cc2cc(c3O[C@@H]2O[C@H](CO)[C@@H](O)[C@H](O)[C@H]2O[C@H]2C[C@](C)(N)[C@H](O)[C@H](C)O2)Oc2ccc(cc2Cl)[C@H]1O", "assay": "broth dilution", "system": "745524", "MIC": "1 µg/mL"}
{"SMILES": "O=C1NC(=S)N/C1=C\\c1ccc(-c2ccc(N(c3ccccc3)c3ccccc3)cc2)cc1", "assay": "broth dilution", "system": "ATCC43300", "MIC": "> 1000 µg/mL"}
{"SMILES": "CC(C)Oc1c(NC(=O)c2ccc(NC(=O)[C@H](CC(N)=O)NC(=O)c3ccc(NC(=O)c4cc(C#N)cn4C)cc3)cc2)ccc(C(=O)Nc2ccc(C(=O)O)cc2)c1O", "system": "ATCC29213", "MIC": "64 µg/mL"}
{"SMILES": "C[C@@H](Oc1cc(-n2cnc3ccc(CN4CCN(C)CC4)cc32)sc1C(N)=O)c1ccccc1C(F)(F)F", "system": "NCTC8325", "MIC": "> 30 µM"}
{"SMILES": "N=C(N)NN=Cc1ccc(OC/C=C\\COc2ccc(C=NNC(=N)N)cc2)cc1", "system": "USA300", "conditions": "16 h", "MIC": "≤ 3 µg/mL"}
{"SMILES": "CC(C)CC(=O)Nc1n[nH]c2c1CN(C(=O)C1CCN(C)CC1)C2(C)C", "system": "NCTC8325", "MIC": "> 30 µM"}
{"SMILES": "C/C=C(\\C)c1cc(OC(=O)c2c(O)c(C)c(O)c(Cl)c2/C(C)=C/C)c(C)c(O)c1C(=O)O", "assay": "broth dilution", "system": "ATCC29213", "MIC": "64 µg/mL"}
{"SMILES": "Cc1ccc2nc(-c3ccccc3O)[nH]c2c1", "assay": "broth dilution", "system": "ATCC29213 MSSA", "MIC": "128 µg/mL"}
{"SMILES": "CC(C)Oc1c(NC(=O)c2ccc(NC(=O)[C@H](CC(N)=O)NC(=O)c3ccc(-c4nn[nH]c4-c4ccc(C#N)cc4)cc3)cc2)ccc(C(=O)Nc2ccc(C(=O)O)cc2)c1O", "system": "ATCC29213", "MIC": "> 64 µg/mL"}
{"SMILES": "C=CCn1c(-c2ccc(Cl)cc2)nc2ccc(C)cc21", "assay": "broth dilution", "system": "ATCC29213 MSSA", "MIC": "32 µg/mL"}
{"SMILES": "CC(C)Oc1c(NC(=O)c2ccc(NC(=O)[C@H](CC(N)=O)NC(=O)c3ccc(NC(=O)c4ccc(C#N)cn4)cc3)cc2)ccc(C(=O)Nc2ccc(C(=O)O)cc2)c1O", "system": "ATCC29213", "MIC": "≤ 0.03 µg/mL"}
{"SMILES": "O=C(CCCCCC[P+](c1ccccc1)(c1ccccc1)c1ccccc1)Nc1cc(O)c(O)c(O)c1.[Br-]", "assay": "broth dilution", "system": "ATCC43300 MRSA", "conditions": "18 h", "MIC": "32 µg/mL"}
{"SMILES": "CC(=O)NC[C@H]1CN(c2ccc(N3CCOCC3)c(F)c2)C(=O)O1", "assay": "broth dilution", "system": "MRSA NRS119", "conditions": "drug-resistant strain", "MIC": "32 µM"}
{"SMILES": "C[C@@H](O)[C@H]1C(=O)N2C(C(=O)O)=C(S[C@@H]3CN[C@H](C(=O)N(C)C)C3)[C@H](C)[C@H]12", "assay": "broth dilution", "system": "ATCC29213", "MIC": "32 µg/mL"}
{"SMILES": "O=c1[nH]cc(F)c(=O)[nH]1", "assay": "broth dilution", "conditions": "24 h", "MIC": "1 µg/mL"}
{"SMILES": "COc1c(C)c(O)c(C)c(O)c1C(=O)/C=C/c1ccccc1", "assay": "broth dilution", "system": "ATCC25923", "MIC": "2500 µg/mL"}
{"SMILES": "CC1(C)S[C@@H]2[C@H](NC(=O)[C@H](N)c3ccccc3)C(=O)N2[C@H]1C(=O)O", "assay": "broth dilution", "system": "MRSA", "MIC": "32 µg/mL"}
{"SMILES": "CC[C@H]1OC(=O)[C@H](C)[C@@H](O[C@H]2C[C@@](C)(OC)[C@@H](O)[C@H](C)O2)[C@H](C)[C@@H](O[C@@H]2O[C@H](C)C[C@H](N(C)C)[C@H]2O)[C@](C)(O)C[C@@H](C)C(=O)[C@H](C)[C@@H](O)[C@]1(C)O", "assay": "broth dilution", "system": "25923", "MIC": "0.59 µM"}
{"SMILES": "C/C(=C\\c1ccc(C#N)cc1)C(=O)Nc1ccc(C(=O)N[C@@H](CC(N)=O)C(=O)Nc2ccc(C(=O)Nc3ccc(C(=O)Nc4ccc(C(=O)O)cc4)c(O)c3OC(C)C)cc2)cc1", "system": "ATCC29213", "MIC": "0.06 µg/mL"}
{"SMILES": "Fc1cc(-c2cccc3ncc(-c4cnn(C5CCNCC5)c4)nc23)cc(F)c1CN1CCOCC1", "system": "NCTC8325", "MIC": "> 30 µM"}
{"SMILES": "O=C1NC(=S)S/C1=C\\c1c2ccccc2c(-c2ccc(N(c3ccccc3)c3ccccc3)cc2)c2ccccc12", "assay": "broth dilution", "system": "ATCC25923", "MIC": "> 1000 µg/mL"}
{"SMILES": "Cc1ccc2nc(-c3ccco3)[nH]c2c1", "assay": "broth dilution", "system": "ATCC29213 MSSA", "MIC": "256 µg/mL"}
{"SMILES": "COc1c(C)c(OCc2ccccc2)c(C)c(O)c1C(=O)/C=C/c1ccccc1", "assay": "broth dilution", "system": "ATCC25923", "MIC": "5000 µg/mL"}
{"SMILES": "CCCN/C(=N/C)c1ccc(NC(=O)c2ccc(C(=O)Nc3ccc(/C(=N\\C)NCCC)cc3)cc2)cc1", "MIC": "16 µg/mL"}
{"SMILES": "Cc1ccc2nc(-c3ccc(Cl)cc3)n(Cc3ccccc3)c2c1", "assay": "broth dilution", "system": "ATCC29213 MSSA", "MIC": "4 µg/mL"}
{"SMILES": "CN[C@H](CC(C)C)C(=O)N[C@H]1C(=O)N[C@@H](CC(N)=O)C(=O)N[C@H]2C(=O)N[C@H]3C(=O)N[C@H](C(=O)N[C@H](C(=O)O)c4cc(O)cc(O)c4-c4cc3ccc4O)[C@H](O)c3ccc(c(Cl)c3)Oc3cc2cc(c3O[C@@H]2O[C@H](CO)[C@@H](O)[C@H](O)[C@H]2O[C@H]2C[C@](C)(N)[C@H](O)[C@H](C)O2)Oc2ccc(cc2Cl)[C@H]1O", "system": "ATCC25923", "MIC": "0.39 µg/mL"}
{"SMILES": "Cn1cnc2c(F)c(Nc3ccc(Br)cc3Cl)c(C(=O)NOCCO)cc21", "system": "NCTC8325", "MIC": "> 30 µM"}
{"SMILES": "CC(C)Oc1c(NC(=O)c2ccc(NC(=O)[C@H](CC(N)=O)NC(=O)c3ccc(NC(=O)c4cc(=O)c(O)c[nH]4)cc3)cc2)ccc(C(=O)Nc2ccc(C(=O)O)cc2)c1O", "system": "ATCC29213", "MIC": "> 64 µg/mL"}
{"SMILES": "O=C(O)c1cn(C2CC2)c2cc(N3CCNCC3)c(F)cc2c1=O", "assay": "broth dilution", "system": "ATCC6538", "MIC": "0.24 µg/mL"}
{"SMILES": "CCn1cc(C(=O)O)c(=O)c2cc(F)c(N3CCNCC3)cc21", "assay": "broth dilution", "system": "ATCC11632", "conditions": "18 h", "MIC": "< 5 µg/mL"}
{"SMILES": "C[C@@H](O)[C@H]1C(=O)N2C(C(=O)O)=C(S[C@H]3C[C@@H](C(=O)N4CC[C@H](NC(=O)CNC(=N)N)C4)N(C)C3)[C@H](C)[C@H]12", "system": "MRSA", "MIC": "8 µg/mL"}
{"SMILES": "CCCCCCC#Cc1cncc(-c2nnc(SCc3ccc(Cl)cc3)n2C2CC2)c1", "system": "MRSA", "conditions": "drug-resistant strain", "MIC": "≥ 20 µg/mL"}
{"SMILES": "O=C1NN=C(N=Cc2ccccc2O)C1=NNn1c(-c2ccccc2)nc2ccccc2c1=O", "assay": "broth dilution", "conditions": "24 h", "MIC": "111 µM"}
{"SMILES": "Cc1ccc2nc(-c3ccc([N+](=O)[O-])cc3)n(Cc3ccc(Cl)cc3)c2c1", "assay": "broth dilution", "system": "ATCC29213 MSSA", "MIC": "8 µg/mL"}
{"SMILES": "O=C(O)CN1C(=O)/C(=C/c2ccc(-c3ccc(N(c4ccccc4)c4ccccc4)cc3)cc2)SC1=S", "assay": "broth dilution", "system": "ATCC6538", "MIC": "3.9 µg/mL"}
{"SMILES": "CC(C)Oc1c(NC(=O)c2ccc(NC(=O)[C@H](CC(N)=O)NC(=O)c3cccc(NC(=O)c4ccc(C#N)cc4)c3)cc2)ccc(C(=O)Nc2ccc(C(=O)O)cc2)c1O", "system": "ATCC29213", "MIC": "> 64 µg/mL"}
{"SMILES": "O=C(O)CN1C(=O)/C(=C/c2c3ccccc3c(-c3ccc(N(c4ccccc4)c4ccccc4)cc3)c3ccccc23)SC1=S", "assay": "broth dilution", "system": "ATCC6538", "MIC": "> 1000 µg/mL"}
{"SMILES": "C=CCn1c(-c2ccc([N+](=O)[O-])cc2)nc2ccc(C)cc21", "assay": "broth dilution", "system": "ATCC29213 MSSA", "MIC": "32 µg/mL"}
{"SMILES": "Cc1cnc(Nc2ccc(OCCN3CCCC3)cc2)nc1Nc1cccc(S(=O)(=O)NC(C)(C)C)c1", "system": "NCTC8325", "MIC": "> 30 µM"}
{"SMILES": "CC1(C)S[C@@H]2[C@H](NC(=O)COc3ccccc3)C(=O)N2[C@H]1C(=O)O", "assay": "broth dilution", "system": "MRSA", "conditions": "18 h, clinical isolate", "MIC": "> 128 µg/mL"}
{"SMILES": "CO[C@H]1/C=C/O[C@@]2(C)Oc3c(C)c(O)c4c(O)c(c(/C=N/N5CCN(C)CC5)c(O)c4c3C2=O)NC(=O)/C(C)=C\\C=C\\[C@H](C)[C@H](O)[C@@H](C)[C@@H](O)[C@@H](C)[C@H](OC(C)=O)[C@@H]1C", "system": "NCTC8325", "MIC": "0.009 to 0.018 µM"}
{"SMILES": "O=C1NC(=O)C(Cc2ccc(O)cc2)S1 (stereo not shown)", "MIC": "> 128 µg/mL"}
{"SMILES": "Cc1ccc(C)n1-c1ccc(-c2nnco2)cc1", "assay": "broth dilution", "system": "ATCC11632", "conditions": "18 h", "MIC": "2 µg/mL"}
{"SMILES": "CS(=O)(=O)CCNCc1ccc(-c2ccc3ncnc(Nc4ccc(OCc5cccc(F)c5)c(Cl)c4)c3c2)o1", "system": "NCTC8325", "MIC": "> 30 µM"}
{"SMILES": "COc1ccc(C(=O)O)cc1NC(=O)/C=C/c1ccc(-c2ccccc2C)cc1", "MIC": "64 µg/mL"}
{"SMILES": "COc1cccc(OC)c1C(=O)N[C@@H]1C(=O)N2[C@@H]1SC(C)(C)[C@@H]2C(=O)O", "system": "156", "conditions": "clinical isolate", "MIC": "25 µM"}
{"SMILES": "CCOc1cc(-c2nc3ccccc3[nH]2)ccc1O", "assay": "broth dilution", "system": "ATCC29213 MSSA", "MIC": "128 µg/mL"}
{"SMILES": "Clc1ccc(NCc2ccc(Oc3ccccn3)cc2)cc1", "MIC": "> 3.1 µg/mL"}
{"SMILES": "O=C1NN=C(N=Cc2ccc(O)cc2O)C1=NNn1c(-c2ccccc2)nc2ccccc2c1=O", "assay": "broth dilution", "conditions": "24 h", "MIC": "107 µM"}
{"SMILES": "C/C=C(\\C)c1cc(O)c(C)c(OC(=O)c2c(C)c(Cl)c(O)c(Cl)c2O)c1", "assay": "broth dilution", "system": "6917", "MIC": "8 µg/mL"}
{"SMILES": "Cc1cc(/C=C2\\Sc3ccccc3N2CCCN2CCC(C)CC2)c2ccccc2[n+]1C.[I-]", "assay": "broth dilution", "system": "ATCCBAA44", "MIC": "1 µg/mL"}
{"SMILES": "CN(C)[C@@H]1C(O)=C(C(N)=O)C(=O)[C@@]2(O)C(O)=C3C(=O)c4c(O)cccc4[C@@](C)(O)[C@H]3C[C@@H]12", "system": "ATCC43300", "MIC": "2 µg/mL"}
{"SMILES": "C/C=C(\\C)c1cc(O)c(C)c(OC(=O)c2c(C)cc(O)c(Cl)c2O)c1", "assay": "broth dilution", "system": "CCARM3090", "MIC": "8 µg/mL"}
{"SMILES": "CSc1nc(C)c(Cl)c(O)n1", "MIC": "> 128 µg/mL"}
{"SMILES": "CC(C)Oc1c(NC(=O)c2ccc(NC(=O)[C@H](CC(N)=O)NC(=O)c3ccc(CNC(=O)c4ccc(C#N)cc4)cc3)cc2)ccc(C(=O)Nc2ccc(C(=O)O)cc2)c1O", "system": "ATCC29213", "MIC": "> 64 µg/mL"}
{"SMILES": "Fc1ccc(NCc2ccc(Oc3ccccn3)cc2)cc1", "MIC": "1.8 µg/mL"}
{"SMILES": "CNC(=O)c1ccc(NC(=O)Nc2ccc(Cl)c(C(F)(F)F)c2)cc1", "system": "NCTC8325", "conditions": "24 h", "MIC": "30 µM"}
